Laboratory results from ChEMBL document CHEMBL1151765, “Rational design of substituted diarylureas: a scaffold for binding to G-quadruplex motifs” (J Med Chem, 2008).
Activity calls are given as the source filed them. The rule behind the calls is not given here.

What was measured:
[1] = Selectivity ratio of equilibrium binding constant K for d[(AG3)2CGCTG3AG2AG3] sequence of c-kit1 G-quadruplex DNA to equilibrium binding constant K for d[CGA2T2CGTCTC2GA2T2CG] sequence of duplex DNA
[2] = Selectivity ratio of equilibrium binding constant K for d[(CG3)2CGCGAG3AG4] sequence of c-kit2 G-quadruplex DNA to equilibrium binding constant K for d[CGA2T2CGTCTC2GA2T2CG] sequence of duplex DNA
[3] = Stabilization of d[G3(T2AG3)3] sequence of F21T telomeric G-quadruplex DNA assessed as change in melting temperature at 1 uM by FRET assay relative to BRACO-19 in presence of calf thymus DNA
Procedure, shortened: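 F21T FRET melting with ligand at 1µM in the presence of calf thymus DNA competitor at increasing bp concentrations. Retained stabilization, from three experiments, normalized to the ligand's ΔTm with no competitor (100%) ± normalized sd.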

[4] = Selectivity ratio of equilibrium binding constant K for human telomeric d[AG3(T2AG3)3] sequence to equilibrium binding constant K for d[CGA2T2CGTCTC2GA2T2CG] sequence of duplex DNA
MCF7 [5] = assay: Cytotoxicity against human MCF7 cells after 96 hrs by SRB assay; type: functional, cell-based; details: MCF7, 96 h
[6] = Stabilization of d[C3G3CG3CGCGAG3AG4AG2] sequence of c-kit2 G-quadruplex DNA assessed as change in melting temperature at 1 uM by FRET assay
Procedure, shortened: (§1)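 Dual-labelled FAM/TAMRA oligos at 400nM in 60mM KCl potassium cacodylate buffer, pH 7.4, heated to 85 °C for 10 min, then cooled. Ligand added to 1µM; buffer alone as negative control. Excitation 450–495nm, emission read at 515–545nm every 0.5 °C from 30–100 °C. ΔTm is ligand Tm minus control Tm, from four experiments ± maximum sd; c-kit1 curves fitted to sigmoids.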

[7] = Cytotoxicity against human WI38 cells after 96 hrs by SRB assay; type: cell-based; details: WI-38, 96 h
[8] = Binding affinity to biotin-labeled d[(AG3TG4)2A] sequence of c-myc G-quadruplex DNA by surface plasmon resonance analysis
Procedure, shortened: (§2)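 Streptavidin chip with 5′-biotinylated DNA immobilized to 350-400 RU; blank reference flow cell. Run in 10mM HEPES, 100mM KCl, 3mM EDTA, P20 surfactant, pH 7.3, 25°C. Ligand 1nM to 10µM (from 20mM DMSO stock) injected at 50µl/min for 5–10 min to steady state, then 10 min buffer dissociation; glycine pH 2.0 regeneration between cycles.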

[9] = molecular target: T1, Telomerase reverse transcriptase (Homo sapiens, UniProt O14746); assay: Inhibition of telomerase by TRAP-LIG assay
MCF7 [10] = assay: Cytotoxicity against human MCF7 cells assessed as population doubling at 1.75 uM after 1 week […] relative to control; type: functional
Procedure, shortened: (§3)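 MCF7 cells (1×10^5) treated with sub-cytotoxic ligand concentrations for 1 week, biweekly dosing. Cells counted by haemocytometer; population doublings n = (log Pn – log P0)/log2. Values normalized to vehicle control (100%) ± sd, two independent concentrations per ligand.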

[11] = Binding affinity to biotin-labeled d[(AG3)2CGCTG3AG2AG3] sequence of c-kit1 G-quadruplex DNA by surface plasmon resonance analysis; procedure, shortened: as §2
[12] = Binding affinity to biotin-labeled d[CGA2T2CGTCTC2GA2T2CG] sequence of duplex DNA by surface plasmon resonance analysis; procedure, shortened: as §2
[13] = molecular target: T1, Telomerase reverse transcriptase; assay: Inhibition of telomerase at 50 uM by TRAP-LIG assay relative to control
MCF7 [14] = assay: Cytotoxicity against human MCF7 cells assessed as population doubling at 1 uM after 1 week […] relative to control; type: functional; procedure, shortened: as §3
MCF7 [15] = assay: Cytotoxicity against human MCF7 cells assessed as population doubling at 2.25 uM after 1 week […] relative to control; type: functional; procedure, shortened: as §3
Homo sapiens = species on record: Homo sapiens; assay: Binding affinity to biotin-labeled human telomeric d[AG3(T2AG3)3] sequence by surface plasmon resonance analysis; procedure, shortened: as §2
MCF7 [16] = assay: Cytotoxicity against human MCF7 cells assessed as cell senescence at 1.75 uM after 1 week by beta-galactosidase assay; type: functional
[17] = Stabilization of d[AGAG3AG2GCGCTG3AG2AG3GCT] sequence of c-kit1 G-quadruplex DNA assessed as change in melting temperature at 1 uM by FRET assay; procedure, shortened: as §1
[18] = Selectivity ratio of equilibrium binding constant K for d[(AG3TG4)2A] sequence of c-myc G-quadruplex DNA to equilibrium binding constant K for d[CGA2T2CGTCTC2GA2T2CG] sequence of duplex DNA
A549 [19] = assay: Cytotoxicity against human A549 cells after 96 hrs by SRB assay; type: functional, cell-based; details: A549, 96 h
[20] = Stabilization of d[(TA)2GC(TA)2T6(TA)2]GC(TA)2 sequence of duplex DNA assessed as change in melting temperature at 1 uM by FRET assay; procedure, shortened: as §1
MCF7 [21] = assay: Cytotoxicity against human MCF7 cells assessed as cell senescence at 2.25 uM after 1 week by beta-galactosidase assay; type: functional
[22] = Binding affinity to biotin-labeled d[(CG3)2CGCGAG3AG4] sequence of c-kit2 G-quadruplex DNA by surface plasmon resonance analysis; procedure, shortened: as §2
[23] = Stabilization of d[G3(T2AG3)3] sequence of F21T telomeric G-quadruplex DNA assessed as change in melting temperature at 1 uM by FRET assay
Procedure, shortened: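 Dual-labelled oligo (5′-FAM, 3′-TAMRA) at 400nM in FRET buffer (60mM KCl, K cacodylate, pH 7.4), heated to 85 °C for 10 min, cooled to room temperature. Ligand added from DMSO dilution. Excitation 450–495nm, emission 515–545nm, read every 0.5 °C from 30–100 °C. ΔTm from four experiments: averaged ligand Tm minus averaged buffer-control Tm, ± maximum sd.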

MCF7 [24] = assay: Cytotoxicity against human MCF7 cells assessed as cell senescence at 1 uM after 1 week by beta-galactosidase assay; type: functional
A549 [25] = assay: Selectivity ratio of IC50 for human A549 cells to IC50 for human WI38 cells
MCF7 [26] = assay: Selectivity ratio of IC50 for human MCF7 cells to IC50 for human WI38 cells
MCF7 [27] = assay: Cytotoxicity against human MCF7 cells assessed as cell senescence at 2 uM after 1 week by beta-galactosidase assay; type: functional
MCF7 [28] = assay: Cytotoxicity against human MCF7 cells assessed as population doubling at 2 uM after 1 week […] relative to control; type: functional; procedure, shortened: as §3
MCF7 [29] = assay: Cytotoxicity against human MCF7 cells assessed as population doubling at 3.50 uM after 1 week […] relative to control; type: functional; procedure, shortened: as §3
MCF7 [30] = assay: Cytotoxicity against human MCF7 cells assessed as cell senescence at 3.5 uM after 1 week by beta-galactosidase assay; type: functional
MCF7 [31] = assay: Cytotoxicity against human MCF7 cells assessed as population doubling at 7 uM after 1 week […] relative to control; type: functional; procedure, shortened: as §3

T1 sequence (O14746 whole entry): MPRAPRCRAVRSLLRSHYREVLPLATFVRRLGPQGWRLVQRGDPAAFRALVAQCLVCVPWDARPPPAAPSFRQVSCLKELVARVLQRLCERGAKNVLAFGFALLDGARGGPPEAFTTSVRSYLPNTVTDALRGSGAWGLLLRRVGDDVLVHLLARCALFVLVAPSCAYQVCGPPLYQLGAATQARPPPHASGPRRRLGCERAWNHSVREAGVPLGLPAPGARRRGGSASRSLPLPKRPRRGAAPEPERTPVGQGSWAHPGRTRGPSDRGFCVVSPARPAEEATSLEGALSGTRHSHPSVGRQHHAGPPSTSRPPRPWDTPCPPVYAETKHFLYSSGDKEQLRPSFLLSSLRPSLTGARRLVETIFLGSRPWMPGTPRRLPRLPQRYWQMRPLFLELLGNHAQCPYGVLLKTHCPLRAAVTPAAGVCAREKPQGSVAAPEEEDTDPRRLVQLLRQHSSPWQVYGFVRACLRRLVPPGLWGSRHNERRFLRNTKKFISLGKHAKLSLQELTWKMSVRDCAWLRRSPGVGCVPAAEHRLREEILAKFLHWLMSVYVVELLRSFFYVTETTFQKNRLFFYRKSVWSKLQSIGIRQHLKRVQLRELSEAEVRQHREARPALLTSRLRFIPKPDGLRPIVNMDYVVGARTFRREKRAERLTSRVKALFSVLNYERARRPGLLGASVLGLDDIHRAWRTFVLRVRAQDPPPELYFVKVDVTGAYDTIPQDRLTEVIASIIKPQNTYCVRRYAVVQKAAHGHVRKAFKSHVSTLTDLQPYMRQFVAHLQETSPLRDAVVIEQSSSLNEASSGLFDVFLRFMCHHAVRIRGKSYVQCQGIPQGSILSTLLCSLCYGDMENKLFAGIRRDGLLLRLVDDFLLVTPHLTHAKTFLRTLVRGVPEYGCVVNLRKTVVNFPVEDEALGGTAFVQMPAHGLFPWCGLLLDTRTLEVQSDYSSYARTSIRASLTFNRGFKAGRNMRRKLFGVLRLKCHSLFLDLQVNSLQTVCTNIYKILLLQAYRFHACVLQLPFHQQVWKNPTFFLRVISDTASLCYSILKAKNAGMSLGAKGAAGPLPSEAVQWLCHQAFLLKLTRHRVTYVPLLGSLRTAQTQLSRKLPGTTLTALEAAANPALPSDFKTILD

| SMILES | Selectivity ratio [1] | Selectivity ratio [2] | Activity [3] | Selectivity ratio [4] | IC50 (MCF7 [5]) [µM] | change in melting temperature (ΔTm) [6] [°C] | IC50 [7] [µM] | KA [8] [×10⁶ /M] | EC50 [9] [µM] | KA [11] [×10⁶ /M] | KA [12] [×10³ /M] | inhibition [13] [%] | Activity (MCF7 [14]) [%] | KA (Homo sapiens) [×10⁶ /M] | change in melting temperature (ΔTm) [17] [°C] | Selectivity ratio [18] | IC50 (A549 [19]) [µM] | change in melting temperature (ΔTm) [20] [°C] | KA [22] [×10⁶ /M] | change in melting temperature (ΔTm) [23] [°C] | also measured |
| --- | --- | --- | --- | --- | --- | --- | --- | --- | --- | --- | --- | --- | --- | --- | --- | --- | --- | --- | --- | --- | --- |
| O=C(CCN1CCCC1)Nc1ccc(NC(=O)c2cccc(NC(=O)Nc3cccc(C(=O)Nc4ccc(NC(=O)CCN5CCCC5)cc4)c3)c2)cc1 | > 400 | > 400 | Active | > 400 | 2.6 | 18.7 | 7.5 | 2.1 | > 50 | 1.4 | < 1 | 6 | 110.4 | 1.1 | 10.2 | > 400 | 5.3 | 0.4 | 5 | 13.5 | Activity (MCF7 [10]): 109.6%; Activity (MCF7 [15]): 66.5%; Activity (MCF7 [16]): 3.1%; Activity (MCF7 [21]): 2.4% |
| O=C(CCN1CCCC1)Nc1cccc(NC(=O)c2ccc(NC(=O)Nc3ccc(C(=O)Nc4cccc(NC(=O)CCN5CCCC5)c4)cc3)cc2)c1 |  |  |  |  | 3.2 | 7.5 | > 50 |  |  |  |  |  | 82.9 |  | 0.5 |  | 4.3 | 4.9 |  | 5.1 | Activity (MCF7 [24]): 3%; Ratio IC50 (A549 [25]): 11.6; Ratio IC50 (MCF7 [26]): 15.6; Activity (MCF7 [27]): 4.1%; Activity (MCF7 [28]): 44% |
| O=C(CCCN1CCCC1)Nc1ccc(NC(=O)c2cccc(NC(=O)Nc3cccc(C(=O)Nc4ccc(NC(=O)CCCN5CCCC5)cc4)c3)c2)cc1 | > 400 | > 400 | Active | > 400 | 11.1 | 17.1 | > 50 | 0.9 | > 50 | 0.4 | < 1 | 36 |  | 0.4 | 10.1 | > 400 | > 50 |  | 3.1 | 12 | Ratio IC50 (A549 [25]): 1; Activity (MCF7 [29]): 96%; Activity (MCF7 [30]): 1.6%; Activity (MCF7 [31]): 81.5% |
